For 14 compounds, Activity results are on record in ChEMBL document CHEMBL1773015, “2-Arylbenzothiazole, benzoxazole and benzimidazole derivatives as fluorogenic substrates for the detection of nitroreductase and aminopeptidase activity in clinically important bacteria” (Bioorg Med Chem, 2011).

For assay [1], the system named is Enterobacter cloacae. The assay is described as follows: Binding affinity to Enterobacter cloacae NCTC 11936 aminopeptidase assessed as fluorescent colonies after 24 hrs by fluorescence staining. In outline: (§1)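 Substrate in 1-methyl-2-pyrrolidone was mixed into molten Columbia agar at 50 °C (final 100 mg/L). NCTC strains were subcultured on Columbia agar and suspended in 0.85% saline to 10⁸ CFU/mL by densitometer. Plates were spread for single colonies and incubated at 37 °C in air for 24 h. Colonies were viewed under UV light (365 nm) and fluorescence intensity and colour scored visually; growth was also scored.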

Assay [2] has as its system Providencia rettgeri. Description: Binding affinity to Providencia rettgeri NCTC 7475 aminopeptidase assessed as fluorescent colonies after 24 hrs by fluorescence staining. In outline:
as §1

For assay [3], the system named is Serratia marcescens. The assay is described as follows: Binding affinity to Serratia marcescens NCTC 10211 aminopeptidase assessed as fluorescent colonies after 24 hrs by fluorescence staining. In outline:
as §1

Assay [4] deals with Pseudomonas aeruginosa. The assay is described as follows: Binding affinity to Pseudomonas aeruginosa NCTC 10662 aminopeptidase assessed as fluorescent colonies after 24 hrs by fluorescence staining. In outline: as §1
Assay [5] has as its system Morganella morganii. Description: Binding affinity to Morganella morganii WS 462403 aminopeptidase assessed as fluorescent colonies after 24 hrs by fluorescence staining. In outline:
as §1

The test system of assay [6] is Escherichia coli. The assay is described as follows: Binding affinity to Escherichia coli NCTC 10418 aminopeptidase assessed as fluorescent colonies after 24 hrs by fluorescence staining. In outline: as §1
For assay [7], the system named is Providencia rettgeri. The assay is described as follows: Binding affinity to Providencia rettgeri NCTC 7475 nitroreductase assessed as fluorescent colonies after 24 hrs by fluorescence staining. In outline:
(§2)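 Columbia agar plates contained substrate at a final 100 mg/L, added from a 1-methyl-2-pyrrolidone solution to molten agar at 50 °C. Inoculum was a 10⁸ CFU/mL suspension in 0.85% saline, spread for single colonies, then incubated at 37 °C in air for 24 h. Colony fluorescence under UV light (365 nm) was graded as strong, moderate, weak or none, with colour noted.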

Assay [8] deals with Pseudomonas aeruginosa. The assay is described as follows: Binding affinity to Pseudomonas aeruginosa NCTC 10662 nitroreductase assessed as fluorescent colonies after 24 hrs by fluorescence staining. In outline: as §2
Assay [9] has as its system Morganella morganii. The assay is described as follows: Binding affinity to Morganella morganii WS 462403 nitroreductase assessed as fluorescent colonies after 24 hrs by fluorescence staining. In outline: as §2
For a further assay, the system named is Listeria monocytogenes. Description: Binding affinity to Listeria monocytogenes NCTC 11994 nitroreductase assessed as fluorescent colonies after 24 hrs by fluorescence staining. In outline: as §2
Assay [10] relates to Enterobacter cloacae. Description: Binding affinity to Enterobacter cloacae NCTC 11936 nitroreductase assessed as fluorescent colonies after 24 hrs by fluorescence staining. In outline:
as §2

The test system of the next assay is Streptococcus pyogenes. The assay is described as follows: Binding affinity to Streptococcus pyogenes NCTC 8306 nitroreductase assessed as fluorescent colonies after 24 hrs by fluorescence staining. In outline:
as §2

Assay [11] relates to Staphylococcus epidermidis. Description: Binding affinity to Staphylococcus epidermidis NCTC 11047 nitroreductase assessed as fluorescent colonies after 24 hrs by fluorescence staining. In outline: as §2
Assay [12] deals with Serratia marcescens. Description: Binding affinity to Serratia marcescens NCTC 10211 nitroreductase assessed as fluorescent colonies after 24 hrs by fluorescence staining. In outline:
as §2

Assay [13] has as its system Staphylococcus aureus. The assay is described as follows: Binding affinity to Staphylococcus aureus (MRSA) NCTC 11939 nitroreductase assessed as fluorescent colonies after 24 hrs by fluorescence staining. In outline: as §2
Assay [14] relates to Escherichia coli. The assay is described as follows: Binding affinity to Escherichia coli NCTC 10418 nitroreductase assessed as fluorescent colonies after 24 hrs by fluorescence staining. In outline: as §2
Another assay concerns Enterococcus faecalis. The assay is described as follows: Binding affinity to Enterococcus faecalis NCTC 775 nitroreductase assessed as fluorescent colonies after 24 hrs by fluorescence staining. In outline:
as §2

In assay [15] the test system is Staphylococcus aureus. Description: Binding affinity to Staphylococcus aureus NCTC 6571 nitroreductase assessed as fluorescent colonies after 24 hrs by fluorescence staining. In outline: as §2
The test system of a further assay is Enterococcus faecium. Description: Binding affinity to Enterococcus faecium NCTC 7171 nitroreductase assessed as fluorescent colonies after 24 hrs by fluorescence staining.

The source made the active and inactive calls. The calls are words filed in the database; no cut-off is given here.

`NCCC(=O)Nc1ccccc1-c1nc2ccccc2s1`: the result in the assay with Enterobacter cloacae [1] and in the assay with Providencia rettgeri [2] was inactive. Moreover, the result in the assay on Serratia marcescens [3], with Pseudomonas aeruginosa [4], in the assay on Morganella morganii [5] and in the assay on Escherichia coli [6] was Active.
As to `NCCC(=O)Nc1ccccc1-c1nc2ccccc2o1`, the outcome in the assay on Enterobacter cloacae [1], in the assay with Providencia rettgeri [2], with Serratia marcescens [3], with Pseudomonas aeruginosa [4], with Morganella morganii [5] and with Escherichia coli [6] was Active.
In the case of `O=[N+]([O-])c1ccc(F)cc1-c1nc2ccccc2o1`, the outcome with Providencia rettgeri [7], in the assay on Morganella morganii [9], in the assay with Enterobacter cloacae [10], in the assay on Serratia marcescens [12], in the assay with Staphylococcus aureus [13] and in the assay on Escherichia coli [14] was Active. Also, the result with Staphylococcus aureus [15] was Active. Further, the outcome (in the assay with Pseudomonas aeruginosa [8]; with Listeria monocytogenes; with Streptococcus pyogenes; in [11]; with Enterococcus faecalis; in the assay with Enterococcus faecium) was inactive.
Turning to `O=[N+]([O-])c1ccc(Cl)cc1-c1nc2ccccc2o1`, the outcome in the assay with Providencia rettgeri [7], in the assay on Pseudomonas aeruginosa [8], in the assay on Morganella morganii [9], in the assay with Enterobacter cloacae [10], in the assay on Serratia marcescens [12] and in the assay on Staphylococcus aureus [13] was Active. Also, the outcome with Escherichia coli [14] and in the assay on Staphylococcus aureus [15] was Active. The result (with Listeria monocytogenes; in the assay on Streptococcus pyogenes; in assay [11]; in the assay with Enterococcus faecalis; with Enterococcus faecium) was inactive.
Turning to `Cn1c(-c2ccccc2[N+](=O)[O-])nc2ccccc21`, the outcome (in the assay on Providencia rettgeri [7]; in the assay with Pseudomonas aeruginosa [8]; in the assay with Listeria monocytogenes; in the assay on Enterobacter cloacae [10]; in the assay on Streptococcus pyogenes; in assay [11]) was inactive. For the same compound, the outcome in the assay on Serratia marcescens [12], in the assay on Staphylococcus aureus [13], in the assay with Escherichia coli [14], in the assay on Enterococcus faecalis, in the assay with Staphylococcus aureus [15] and in the assay with Enterococcus faecium was inactive. Further, in the assay on Morganella morganii [9], the outcome was Active.
As for `Cn1c(-c2cc(Cl)ccc2[N+](=O)[O-])nc2ccccc21`, the result in the assay with Providencia rettgeri [7], with Pseudomonas aeruginosa [8], in the assay with Morganella morganii [9], with Enterobacter cloacae [10], in the assay on Serratia marcescens [12] and with Staphylococcus aureus [13] was Active. Further, the result with Escherichia coli [14] and with Staphylococcus aureus [15] was Active. Also, the result (with Listeria monocytogenes; in the assay with Streptococcus pyogenes; in assay [11]; with Enterococcus faecalis; in the assay with Enterococcus faecium) was inactive.
With `O=[N+]([O-])c1ccc(F)cc1-c1nc2ccccc2s1`, the result in the assay on Providencia rettgeri [7], in the assay on Morganella morganii [9], in the assay with Enterobacter cloacae [10], in the assay with Serratia marcescens [12], in the assay on Staphylococcus aureus [13] and in the assay on Escherichia coli [14] was Active. Further, the outcome in the assay on Staphylococcus aureus [15] was Active. The result (with Pseudomonas aeruginosa [8]; in the assay on Listeria monocytogenes; with Streptococcus pyogenes; in assay [11]; in the assay with Enterococcus faecalis; in the assay with Enterococcus faecium) was inactive.
`O=[N+]([O-])c1ccc(Cl)cc1-c1nc2ccccc2s1`: the outcome in the assay with Providencia rettgeri [7], in the assay on Pseudomonas aeruginosa [8], in the assay on Morganella morganii [9], in the assay on Enterobacter cloacae [10], in the assay with Serratia marcescens [12] and with Staphylococcus aureus [13] was Active. Also, the outcome in the assay on Escherichia coli [14] and with Staphylococcus aureus [15] was Active. Also, the outcome (in the assay on Listeria monocytogenes; in the assay on Streptococcus pyogenes; in assay [11]; with Enterococcus faecalis; in the assay with Enterococcus faecium) was inactive.
For the compound `C[C@H](N)C(=O)Nc1ccccc1-c1nc2ccccc2s1`, the result in the assay on Enterobacter cloacae [1], with Providencia rettgeri [2], with Serratia marcescens [3], with Pseudomonas aeruginosa [4], in the assay on Morganella morganii [5] and with Escherichia coli [6] was Active.
On to `COc1cc(-c2nc3ccccc3o2)c([N+](=O)[O-])cc1OC`, for which the outcome in the assay with Providencia rettgeri [7], in the assay on Morganella morganii [9], in the assay on Enterobacter cloacae [10], in the assay on Serratia marcescens [12], in the assay with Staphylococcus aureus [13] and in the assay with Escherichia coli [14] was Active. For the same compound, the outcome in the assay with Staphylococcus aureus [15] was Active. Also, the result (in the assay with Pseudomonas aeruginosa [8]; in the assay on Listeria monocytogenes; in the assay with Streptococcus pyogenes; in assay [11]; with Enterococcus faecalis; with Enterococcus faecium) was inactive.
Take `C[C@H](N)C(=O)Nc1ccccc1-c1nc2ccccc2o1`: the result with Enterobacter cloacae [1], with Providencia rettgeri [2], in the assay with Serratia marcescens [3], with Pseudomonas aeruginosa [4], with Morganella morganii [5] and in the assay on Escherichia coli [6] was Active.
Consider `O=[N+]([O-])c1ccccc1-c1nc2ccccc2s1`, for which the result (with Providencia rettgeri [7]; with Morganella morganii [9]; in the assay on Enterobacter cloacae [10]; in assay [11]; in the assay on Serratia marcescens [12]; in the assay with Staphylococcus aureus [13]) was Active. The outcome in the assay with Escherichia coli [14] and in the assay on Staphylococcus aureus [15] was Active. Further, the result in the assay with Pseudomonas aeruginosa [8], in the assay on Listeria monocytogenes, in the assay on Streptococcus pyogenes, in the assay with Enterococcus faecalis and in the assay on Enterococcus faecium was inactive.
For `O=[N+]([O-])c1ccccc1-c1nc2ccccc2o1`, the outcome (in the assay on Providencia rettgeri [7]; in the assay on Pseudomonas aeruginosa [8]; in the assay with Morganella morganii [9]; in the assay with Enterobacter cloacae [10]; in [11]; with Serratia marcescens [12]) was Active. Moreover, the result in the assay on Staphylococcus aureus [13], with Escherichia coli [14] and with Staphylococcus aureus [15] was Active. Further, the result in the assay on Listeria monocytogenes, in the assay with Streptococcus pyogenes, in the assay with Enterococcus faecalis and in the assay on Enterococcus faecium was inactive.
Consider `COc1cc(-c2nc3ccccc3s2)c([N+](=O)[O-])cc1OC`, for which the outcome (in the assay with Providencia rettgeri [7]; in the assay with Pseudomonas aeruginosa [8]; in the assay on Morganella morganii [9]; in the assay on Enterobacter cloacae [10]; in assay [11]; in the assay with Serratia marcescens [12]) was Active. Moreover, the outcome in the assay on Staphylococcus aureus [13], in the assay with Escherichia coli [14] and in the assay on Staphylococcus aureus [15] was Active. The result with Listeria monocytogenes, in the assay on Streptococcus pyogenes, in the assay with Enterococcus faecalis and in the assay with Enterococcus faecium was inactive.
